Activity calls are given as the source filed them. The rule behind the calls is not given here.
Tests used:
Listeria monocytogenes [1] = assay: Antibacterial activity against Listeria monocytogenes EGD-e in BALB/c mouse central nervous system listeriosis model assessed as reduction in bacterial count in liver at 50 mg/kg, ip administered 36 hrs postinfection as single dose measured within 6 hr; assay type: functional, organism-based; parameters: dose 50 mg/kg
Summary of the method: (§1)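 Female BALB/c mice (7–8 weeks) were infected i.v. with 1 × 10^5 EGD-e and given one i.p. dose of 50 mg·kg−1 at 36 h; saline was given to controls. Groups of three were sampled at 1, 6, 24 and 48 h. Blood and homogenized liver, spleen and brain were serially diluted 10-fold on BHI agar and counted after 24 h at 37°C. Results are mean ± SE log10 CFU/organ or per ml blood.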

Listeria monocytogenes [2] = assay: Antibacterial activity against Listeria monocytogenes EGD-e in BALB/c mouse central nervous system listeriosis model assessed as increase in mouse survival at 50 mg/kg, ip administered 36 hrs postinfection every 12 hrs for 5 days; assay type: functional; conditions: route intraperitoneal
Summary of the method: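 Female BALB/c mice, 7–8 weeks old, were infected i.v. via the tail vein with 1 × 10^5 EGD-e in 0.5 ml saline. From 36 h they received 50 mg·kg−1 i.p. in isotonic saline (0.1 ml) every 12 h for 5 days, with n = 20. Controls got saline (n = 5). Death was checked twice daily, and survivors were followed 2 months for relapse. Results were plotted as Kaplan-Meier estimates.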

Listeria monocytogenes [3] = assay: Antibacterial activity against Listeria monocytogenes EGD-e in BALB/c mouse central nervous system listeriosis model assessed as log reduction in bacterial CFU per ml of blood at 50 mg/kg, ip administered 36 hrs postinfection as single dose measured within 1 hr; assay type: functional; conditions: route intraperitoneal; summary of the method: as §1
Listeria monocytogenes [4] = assay: Antibacterial activity against Listeria monocytogenes EGD-e in BALB/c mouse central nervous system listeriosis model assessed as increase in mouse survival at 50 mg/kg, ip administered 36 hrs postinfection as single dose; assay type: functional; conditions: route intraperitoneal
Summary of the method: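 Female BALB/c mice, 7–8 weeks old, were infected via the lateral tail vein with 1 × 10^5 EGD-e in 0.5 ml saline. At 36 h they received a single 50 mg·kg−1 i.p. dose in isotonic saline (0.1 ml), with n = 12. Controls got saline (n = 5). Death was checked twice daily from 36 h, and survivors were followed 2 months. Results were plotted as Kaplan-Meier estimates.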

Listeria monocytogenes [5] = assay: Antibacterial activity against Listeria monocytogenes EGD-e in BALB/c mouse central nervous system listeriosis model assessed as reduction in bacterial count in spleen at 50 mg/kg, ip administered 36 hrs postinfection as single dose measured within 6 hr; assay type: functional, organism-based; parameters: dose 50 mg/kg; summary of the method: as §1
Listeria monocytogenes [6] = assay: Antibacterial activity against Listeria monocytogenes EGD-e in BALB/c mouse central nervous system listeriosis model assessed as mouse survival at 50 mg/kg, ip administered 36 hrs postinfection every 12 hrs for 5 days measured after 2 months; assay type: functional, organism-based; parameters: dose 50 mg/kg
Summary of the method: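 BALB/c females were infected i.v. with 1 × 10^5 EGD-e. Starting 36 h after infection, they were dosed i.p. at 50 mg·kg−1 every 12 h for 5 days (n = 20); saline controls n = 5. Deaths were checked twice daily from 36 h post-infection. Survivors were followed for 2 months for relapse, and survival was analysed by Kaplan-Meier.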

[7] = AUC (24 hrs) in plasma in Listeria monocytogenes EGD-e infected BALB/c mouse central nervous system listeriosis model at 50 mg/kg, ip administered 36 hrs postinfection as single dose; assay type: ADME, organism-based; parameters: time < 24 hr, dose 50 mg/kg, route intraperitoneal
Summary of the method: (§2)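 Female BALB/c mice, 7–8 weeks old, were infected i.v. via the tail vein with 1 × 10^5 EGD-e. At 36 h they received one i.p. dose of 50 mg·kg−1 in isotonic saline. Groups of six were killed at 0–480 min. Blood-cleared brain homogenate and plasma were deproteinized with acetonitrile, with ciprofloxacin as internal standard, and analysed by reverse-phase HPLC with fluorescence detection (ex 290/em 550 nm). Cmax was read from the curves; AUC24 was calculated by the trapezoidal rule.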

Listeria monocytogenes [8] = assay: Antibacterial activity against Listeria monocytogenes EGD-e in BALB/c mouse central nervous system listeriosis model assessed as reduction in bacterial count in liver at 50 mg/kg, ip administered 36 hrs postinfection as single dose measured within 1 hr; assay type: functional, organism-based; parameters: dose 50 mg/kg; summary of the method: as §1
Listeria monocytogenes [9] = assay: Antibacterial activity against Listeria monocytogenes EGD-e in BALB/c mouse central nervous system listeriosis model assessed as reduction in bacterial count in spleen at 50 mg/kg, ip administered 36 hrs postinfection as single dose measured within 1 hr; assay type: functional, organism-based; parameters: dose 50 mg/kg; summary of the method: as §1
[10] = Cmax in plasma in Listeria monocytogenes EGD-e infected BALB/c mouse central nervous system listeriosis model at 50 mg/kg, ip administered 36 hrs postinfection as single dose; assay type: ADME, organism-based; parameters: dose 50 mg/kg, route intraperitoneal; summary of the method: as §2

| SMILES | Activity (Listeria monocytogenes [1]) | Activity (Listeria monocytogenes [2]) [%] | FC (Listeria monocytogenes [3]) | Time (Listeria monocytogenes [4]) [h] | Activity (Listeria monocytogenes [5]) | Activity (Listeria monocytogenes [6]) | AUC at 24 h [7] [ng·h/mL] | Activity (Listeria monocytogenes [8]) | Activity (Listeria monocytogenes [9]) | Cmax [10] [ng/mL] |
| --- | --- | --- | --- | --- | --- | --- | --- | --- | --- | --- |
| CC1(C)S[C@@H]2[C@H](NC(=O)[C@H](N)c3ccc(O)cc3)C(=O)N2[C@H]1C(=O)O [AMOXICILLIN] | Active | 75 | 1 | 12 | Active | Active |  |  |  |  |
| COc1c(N2C[C@@H]3CCCN[C@@H]3C2)c(F)cc2c(=O)c(C(=O)O)cn(C3CC3)c12 [MOXIFLOXACIN] |  | 100 |  | 24 |  | Active | 27100 | Active | Active | 17300 |
